Data set [1] has as its target T1, Monoglyceride lipase (Homo sapiens, UniProt Q99685).
T1 sequence (Q99685 whole entry): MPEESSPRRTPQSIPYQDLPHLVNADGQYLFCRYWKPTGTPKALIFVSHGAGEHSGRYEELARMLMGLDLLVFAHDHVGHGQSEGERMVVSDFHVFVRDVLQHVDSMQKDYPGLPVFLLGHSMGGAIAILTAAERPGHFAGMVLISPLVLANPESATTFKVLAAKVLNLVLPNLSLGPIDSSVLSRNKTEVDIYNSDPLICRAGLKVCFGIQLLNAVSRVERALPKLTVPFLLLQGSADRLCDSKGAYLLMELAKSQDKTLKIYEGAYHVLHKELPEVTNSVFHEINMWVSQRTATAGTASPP
The experiment in a line: Inhibition of human recombinant MAGL using 4-nitrophenylacetate as substrate incubated for 30 mins by microplate reader assay. The method in brief:
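Human recombinant MAGL, 11 ng/well, in 10 mM Tris pH 7.2 with 1 mM EDTA and 0.1 mg/mL BSA, at room temperature. 4-NPA 133.3 µM stock added; enzyme added last. Absorbance at 405 nm after 30 min, minus a no-enzyme blank for each concentration. Sigmoidal fit; duplicates of three independent experiments.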

The target in data set [2] is T1, Monoglyceride lipase. Description: Inhibition of MAGL in human U937 cells assessed as reduction in [3H]glycerol formation using [1,2,3-3H]2-OG as substrate incubated for 15 mins by liquid scintillation spectroscopy. Format: cell-based, U-937. The method in brief: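 Intact U937 cells (1.0 × 10^6) in Tris-HCl 10 mM, EDTA 1 mM, 0.1% BSA, pH 8, given compound at 37 °C. Then 15 min at 37 °C with shaking. MAGL: 10 µM 2-OG plus 0.5 nM [3H]2-OG. FAAH: 1 µM AEA plus 2 nM [3H]AEA. Aqueous-phase tritium counted; three experiments in triplicate.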

The target in data set [3] is Cannabinoid receptor 1 (CB1) (Homo sapiens, UniProt P21554). Description: Displacement of [3H]CP55940 from human CB1 receptor at 10 uM incubated for 90 mins by radioligand binding assay. To be noted: probe [3H]CP55940. In outline:
(§1)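 Membranes expressing hCB1 or hCB2 in 50 mM Tris-HCl, 2.5 mM EDTA, 5 mM MgCl2, 0.5% BSA, pH 7.4, incubated with compound and 0.5 nM [3H]CP55,940 for 90 min at 30 °C. Nonspecific binding with 10 µM […]; filtered and counted. Screening at 10 µM; two experiments in triplicate.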
On the technique in general: Displacement assays read how much labelled ligand stays bound in the presence of the test substance.

The target in another data set is Cannabinoid receptor 2 (Homo sapiens, UniProt P34972). Description: Displacement of [3H]CP55940 from human CB2 receptor at 10 uM incubated for 90 mins by radioligand binding assay. In outline: as §1
Data set [4] concerns the target T2, Monoacylglycerol lipase ABHD6 (Homo sapiens, UniProt Q9BV23).
T2 sequence (Q9BV23 whole entry): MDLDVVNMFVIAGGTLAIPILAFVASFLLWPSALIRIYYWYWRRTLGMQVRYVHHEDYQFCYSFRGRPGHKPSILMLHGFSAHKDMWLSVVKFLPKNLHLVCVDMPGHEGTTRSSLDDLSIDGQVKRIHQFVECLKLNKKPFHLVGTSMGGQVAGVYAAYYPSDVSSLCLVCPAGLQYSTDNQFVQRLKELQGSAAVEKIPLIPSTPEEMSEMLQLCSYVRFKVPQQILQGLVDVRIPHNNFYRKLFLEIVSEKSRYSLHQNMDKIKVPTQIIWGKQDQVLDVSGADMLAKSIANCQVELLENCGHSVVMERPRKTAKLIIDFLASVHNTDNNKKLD
Description: Inhibition of human ABHD6 expressed in HEK293 cells using [3H]2-OG as substrate preincubated for 30 mins followed by substrate addition and measured after 5 mins by liquid scintillation spectroscopy. The data set is classed as cell-based. The method in brief: (§2)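 Homogenate (40 µg) of HEK293 cells stably transfected with human ABHD6 or ABHD12, preincubated with compound 30 min at 37 °C in […], 0.1% BSA, pH 7.6. 2-OG 10 µM added for 5 min at 37 °C. Stopped with CHCl3:MeOH; aqueous tritium counted; blanks and nontransfected HEK293 hydrolysis subtracted. Screening at 10 µM.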

For data set [5], the target named is T3, Fatty-acid amide hydrolase 1 (Mus musculus) (UniProt O08914).
T3 sequence (whole entry): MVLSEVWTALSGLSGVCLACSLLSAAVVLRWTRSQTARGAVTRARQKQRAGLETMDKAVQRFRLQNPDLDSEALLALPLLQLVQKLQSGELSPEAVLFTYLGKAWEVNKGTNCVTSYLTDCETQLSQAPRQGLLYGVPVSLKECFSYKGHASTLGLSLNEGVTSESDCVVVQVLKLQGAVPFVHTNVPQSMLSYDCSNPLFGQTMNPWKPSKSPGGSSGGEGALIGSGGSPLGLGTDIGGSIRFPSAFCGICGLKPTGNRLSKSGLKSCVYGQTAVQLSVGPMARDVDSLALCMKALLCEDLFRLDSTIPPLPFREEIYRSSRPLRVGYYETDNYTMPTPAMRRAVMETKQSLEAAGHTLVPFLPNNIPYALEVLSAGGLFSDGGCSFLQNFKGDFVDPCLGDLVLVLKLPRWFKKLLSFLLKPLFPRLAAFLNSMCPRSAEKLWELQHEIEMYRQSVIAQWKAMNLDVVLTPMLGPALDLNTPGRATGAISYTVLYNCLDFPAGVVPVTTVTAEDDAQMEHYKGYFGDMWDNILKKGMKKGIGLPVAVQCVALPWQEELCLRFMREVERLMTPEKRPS
The experiment in a line: Inhibition of FAAH in mouse brain membrane up to 30 uM preincubated for 25 mins followed by TAMRA-FP labeling addition and measured after 5 mins by competitive ABPP based analysis. The data set is classed as cell membranes. To be noted: dose microM <=30, time 30.0 min. The method in brief: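 Mouse brain membranes, 4 mg/mL in PBS, preincubated 25 min at 25 °C with compound at 10 µM or a range of concentrations. Labelled 5 min with TAMRA-FP at 125 nM final. Proteins resolved on 11% SDS-PAGE and scanned for fluorescence.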

A short description of data set [6]: Cytotoxicity against cancer-derived human organoids in HGSOC patient assessed as reduction in cell viability up to 100 uM measured after 96 hrs by Celltiter-glo luminescent assay. The data set is classed as functional, Neoplasm. The conditions noted are these: dose microM <=100. In outline: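 Organoids from three HGSOC patients. Tissue digested with 2 mg/mL collagenase for 30 min, embedded in BME matrix and cultured. Treated at 100 µM, with carboplatin as positive control. Viability read by CellTiter-Glo luminescence.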

For data set [7], the target named is T1, Monoglyceride lipase. The experiment in a line: Competitive inhibition of human recombinant MAGL using varying concentration of 4-nitrophenylacetate as substrate incubated for 30 mins by microplate reader assay. The method in brief: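 MAGL 11 ng/well; 4-nitrophenol absorbance recorded. Data fitted by the mixed-model inhibition fit to give Ki.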
In another data set the target is Cannabinoid receptor 1 (Homo sapiens, UniProt P21554). The experiment in a line: Displacement of [3H]CP55940 from human CB1 receptor incubated for 90 mins by radioligand binding assay. The method in brief:
as §1

For data set [8], the target named is T4, Monoacylglycerol lipase ABHD6 (Homo sapiens) (UniProt Q9BV23).
T4 sequence (whole entry): T2 sequence (Q9BV23 whole entry)
The experiment in a line: Inhibition of human ABHD6 expressed in HEK293 cells using [3H]2-OG as substrate at 10 uM preincubated for 30 mins followed by substrate addition and measured after 5 mins by liquid scintillation spectroscopy. Format: cell-based. The conditions noted are these: time 35.0 min. The method in brief:
as §2

Activity calls are given as the source filed them. No cut-off for these calls is given here.

Chain of Cannabinoid receptor 2 (P34972 whole entry): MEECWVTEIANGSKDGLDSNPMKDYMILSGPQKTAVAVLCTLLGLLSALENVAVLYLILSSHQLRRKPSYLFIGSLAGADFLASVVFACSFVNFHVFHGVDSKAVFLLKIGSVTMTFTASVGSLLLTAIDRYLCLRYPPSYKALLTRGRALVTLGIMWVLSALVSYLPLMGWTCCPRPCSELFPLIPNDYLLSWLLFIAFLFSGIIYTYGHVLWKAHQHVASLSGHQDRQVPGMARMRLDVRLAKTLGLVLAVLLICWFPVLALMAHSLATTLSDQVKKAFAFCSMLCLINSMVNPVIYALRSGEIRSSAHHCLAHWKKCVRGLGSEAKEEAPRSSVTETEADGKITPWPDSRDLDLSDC
Chain of Cannabinoid receptor 1 (CB1) (P21554 whole entry): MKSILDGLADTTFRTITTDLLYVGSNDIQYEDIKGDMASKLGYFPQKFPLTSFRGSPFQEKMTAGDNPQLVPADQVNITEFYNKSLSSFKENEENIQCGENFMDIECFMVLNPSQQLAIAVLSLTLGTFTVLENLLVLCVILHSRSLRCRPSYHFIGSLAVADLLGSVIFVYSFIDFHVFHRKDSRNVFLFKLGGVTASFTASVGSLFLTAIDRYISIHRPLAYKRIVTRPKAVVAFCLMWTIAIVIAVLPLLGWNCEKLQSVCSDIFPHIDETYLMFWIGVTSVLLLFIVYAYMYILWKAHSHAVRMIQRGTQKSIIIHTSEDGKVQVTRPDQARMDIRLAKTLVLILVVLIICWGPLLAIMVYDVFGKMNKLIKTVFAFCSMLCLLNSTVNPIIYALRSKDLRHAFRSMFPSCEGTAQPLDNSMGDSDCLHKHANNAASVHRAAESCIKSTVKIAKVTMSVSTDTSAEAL
Chain of Cannabinoid receptor 1 (P21554 whole entry): as above

One may read the IC50 as the concentration needed to halve the response being measured. In general, inhibition refers to the change of the read-out against control, counted positive when it falls. By Ki is commonly meant a dissociation constant, usually derived from enzyme kinetics or from competition with a known ligand. As for `O=C(c1ccc(Cc2ccccc2)cc1)C1CCN(C(=O)c2cc(O)c(F)cc2F)CC1`, the IC50 at Monoglyceride lipase [1] is 36 nM; at Monoglyceride lipase [2], 1230 nM; in data set [4], above 10000 nM; at Cannabinoid receptor 1 it was above 10000 nM. In [3], this compound yielded an inhibition at 1.5 h, 10 µM below 10%. In addition, the inhibition at Cannabinoid receptor 2 is below 10%; in data set [8] it was 10%. For the same compound, in data set [5], the inhibition result is “inactive”. The “inhibition (INH)” value in data set [6] was 18%. Moreover, on Monoglyceride lipase [7], the Ki turned out to be 30 nM.

As to `O=C(c1ccc(Cc2ccccc2)cc1)C1CCN(C(=O)c2cc(O)ccc2F)CC1`, the 50% inhibitory concentration (IC50) at Monoglyceride lipase [1] was 49 nM; at Monoglyceride lipase [2] it was 844 nM; in data set [4] it was above 10000 nM; on Cannabinoid receptor 1, above 10000 nM. The inhibition at 1.5 h, 10 µM in data set [3] is below 10%. Moreover, the inhibition at Cannabinoid receptor 2 was below 10%; in data set [8] it was 21%. In addition, the inhibition entry in data set [5] is “inactive”. Besides, the “inhibition (INH)” value in [6] is recorded as 42%. Moreover, on Monoglyceride lipase [7], the Ki was found to be 37 nM.

Regarding `O=C(c1ccc(Sc2ccccc2)cc1)C1CCN(C(=O)c2cc(O)c(F)cc2F)CC1`, the IC50 was 18 nM on Monoglyceride lipase [1], 568 nM on Monoglyceride lipase [2], above 10000 nM in data set [4] and above 10000 nM on Cannabinoid receptor 1. The compound also registered an inhibition at 1.5 h, 10 µM in data set [3] below 10%. The inhibition is below 10% on Cannabinoid receptor 2 and 18% in data set [8]. In addition, in data set [5], the inhibition entry is “inactive”. Further, in data set [6], the “inhibition (INH)” value is 42%. Moreover, at Monoglyceride lipase [7], the Ki came out at 11 nM.

With `O=C(c1ccc(Sc2ccccc2)cc1)C1CCN(C(=O)c2cc(O)ccc2F)CC1`, the IC50 on Monoglyceride lipase [1] is 30 nM; on Monoglyceride lipase [2], 868 nM; in [4], above 10000 nM; at Cannabinoid receptor 1 it was above 10000 nM. The inhibition at 1.5 h, 10 µM in data set [3] is below 10%. Moreover, the inhibition on Cannabinoid receptor 2 was below 10%; in data set [8] it was 40%. Besides, the inhibition entry in data set [5] is “inactive”. In addition, the “inhibition (INH)” value in data set [6] was determined as 42%. Besides, the Ki at Monoglyceride lipase [7] was 27 nM.

Source of the values: ChEMBL document CHEMBL4732057, “Design, synthesis and biological evaluation of second-generation benzoylpiperidine derivatives as reversible monoacylglycerol lipase (MAGL) inhibitors” (Eur J Med Chem, 2021).
